Measured values reported in ChEMBL document CHEMBL1165965, “Synthesis and structure-activity relationships of 1,2,3,4-tetrahydropyrido[2,3-b]pyrazines as potent and selective inhibitors of the anaplastic lymphoma kinase” (Bioorg Med Chem, 2010).

Assays:
[1] = target: T1, Testis-specific serine/threonine-protein kinase 1 (Homo sapiens) (UniProt Q9BXA7); test: Inhibition of TSSK1B at 1 uM
T1 sequence (whole entry): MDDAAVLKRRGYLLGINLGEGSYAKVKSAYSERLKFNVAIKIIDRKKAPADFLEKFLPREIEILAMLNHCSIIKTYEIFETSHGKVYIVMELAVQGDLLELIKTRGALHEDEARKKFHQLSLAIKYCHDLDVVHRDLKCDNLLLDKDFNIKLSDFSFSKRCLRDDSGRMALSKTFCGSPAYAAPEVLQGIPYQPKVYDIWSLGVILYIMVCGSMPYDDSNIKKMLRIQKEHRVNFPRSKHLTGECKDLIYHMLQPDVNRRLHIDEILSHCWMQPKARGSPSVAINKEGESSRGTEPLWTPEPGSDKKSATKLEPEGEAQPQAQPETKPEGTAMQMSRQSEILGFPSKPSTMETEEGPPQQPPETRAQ

[2] = target: T2, Serine/threonine-protein kinase BRSK1 (Homo sapiens) (UniProt Q8TDC3); test: Inhibition of BRSK1 at 1 uM
T2 sequence (whole entry): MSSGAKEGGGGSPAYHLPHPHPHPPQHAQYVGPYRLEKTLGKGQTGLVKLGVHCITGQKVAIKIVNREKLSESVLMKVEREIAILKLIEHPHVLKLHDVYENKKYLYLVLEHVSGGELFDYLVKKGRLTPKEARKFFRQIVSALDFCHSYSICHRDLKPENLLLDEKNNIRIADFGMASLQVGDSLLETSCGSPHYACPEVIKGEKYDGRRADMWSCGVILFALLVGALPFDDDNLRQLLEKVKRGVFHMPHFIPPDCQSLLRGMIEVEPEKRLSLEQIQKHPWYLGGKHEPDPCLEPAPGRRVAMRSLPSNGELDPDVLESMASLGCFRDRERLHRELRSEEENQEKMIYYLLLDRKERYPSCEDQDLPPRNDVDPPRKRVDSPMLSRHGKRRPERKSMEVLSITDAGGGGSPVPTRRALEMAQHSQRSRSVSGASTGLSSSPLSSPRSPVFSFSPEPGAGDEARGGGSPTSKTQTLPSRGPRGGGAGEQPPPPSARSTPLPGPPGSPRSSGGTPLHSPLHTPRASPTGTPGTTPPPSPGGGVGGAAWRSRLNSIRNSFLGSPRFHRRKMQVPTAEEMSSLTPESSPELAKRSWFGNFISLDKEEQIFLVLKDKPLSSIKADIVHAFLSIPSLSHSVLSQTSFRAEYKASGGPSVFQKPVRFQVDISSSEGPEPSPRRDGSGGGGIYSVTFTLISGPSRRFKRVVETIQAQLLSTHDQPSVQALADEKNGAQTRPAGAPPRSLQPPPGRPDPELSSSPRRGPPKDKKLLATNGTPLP
Outline: (§1)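 Ambit KINOMEscan screen at a single concentration across a 250–400 kinase panel, recorded as percent inhibition. Selectivity was expressed as S(90), the fraction of kinases inhibited >90%.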

[3] = tested on: Proto-oncogene tyrosine-protein kinase receptor Ret (Homo sapiens), P07949 [M918T]; test: Inhibition of RET M918T mutant at 1 uM
[4] = target: T3, Tyrosine-protein kinase ZAP-70 (Homo sapiens) (UniProt P43403); test: Inhibition of ZAP70 at 1 uM
T3 sequence (whole entry): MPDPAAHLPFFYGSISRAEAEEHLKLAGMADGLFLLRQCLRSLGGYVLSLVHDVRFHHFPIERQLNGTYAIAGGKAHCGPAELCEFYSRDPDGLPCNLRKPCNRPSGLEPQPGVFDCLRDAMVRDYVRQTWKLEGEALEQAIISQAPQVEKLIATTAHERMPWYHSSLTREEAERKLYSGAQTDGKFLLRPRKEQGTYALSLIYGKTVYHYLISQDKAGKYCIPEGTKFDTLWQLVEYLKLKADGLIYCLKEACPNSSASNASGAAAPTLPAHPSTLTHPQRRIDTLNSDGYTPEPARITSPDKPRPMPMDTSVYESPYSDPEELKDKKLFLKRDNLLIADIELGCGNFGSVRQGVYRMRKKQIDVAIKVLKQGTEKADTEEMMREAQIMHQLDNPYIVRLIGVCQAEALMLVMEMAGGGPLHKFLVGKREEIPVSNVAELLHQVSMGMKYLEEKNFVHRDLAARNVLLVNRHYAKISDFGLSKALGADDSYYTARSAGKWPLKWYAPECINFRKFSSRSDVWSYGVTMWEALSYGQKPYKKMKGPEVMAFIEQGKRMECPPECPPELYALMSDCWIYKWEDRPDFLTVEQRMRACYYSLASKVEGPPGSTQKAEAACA

[5] = target: Serine/threonine-protein kinase 24 (Homo sapiens) (UniProt Q9Y6E0); test: Inhibition of MST3 at 1 uM
[6] = tested on: Tyrosine-protein kinase ABL1 (Homo sapiens), P00519 [T315I]; test: Inhibition of ABL1 T315I mutant at 1 uM; outline: as §1
[7] = tested on: Tyrosine-protein kinase ABL1 (Homo sapiens), P00519 [E255K]; test: Inhibition of ABL1 E255K mutant at 1 uM; outline: as §1
[8] = target: Death-associated protein kinase 2 (Homo sapiens) (UniProt Q9UIK4); test: Inhibition of DAPK2 at 1 uM
Outline: (§2)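 Single-concentration screen using Ambit Bioscience KINOMEscan technology across a panel of 250–400 kinases. Per-kinase inhibition from this screen was summarized as S(90), the fraction of kinases inhibited by more than 90%.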

[9] = target: Phosphatidylinositol 4,5-bisphosphate 3-kinase catalytic subunit beta isoform (Homo sapiens) (UniProt P42338); test: Inhibition of PIK3CB at 1 uM
[10] = target: Receptor tyrosine-protein kinase erbB-2 (Homo sapiens) (UniProt P04626); test: Inhibition of ERBB2 at 1 uM; outline: as §2
[11] = target: Serine/threonine-protein kinase PLK3 (Homo sapiens) (UniProt Q9H4B4); test: Inhibition of PLK3 at 1 uM
Serine/threonine-protein kinase PLK3 (Homo sapiens), sequence (Q9H4B4 whole entry, looked up): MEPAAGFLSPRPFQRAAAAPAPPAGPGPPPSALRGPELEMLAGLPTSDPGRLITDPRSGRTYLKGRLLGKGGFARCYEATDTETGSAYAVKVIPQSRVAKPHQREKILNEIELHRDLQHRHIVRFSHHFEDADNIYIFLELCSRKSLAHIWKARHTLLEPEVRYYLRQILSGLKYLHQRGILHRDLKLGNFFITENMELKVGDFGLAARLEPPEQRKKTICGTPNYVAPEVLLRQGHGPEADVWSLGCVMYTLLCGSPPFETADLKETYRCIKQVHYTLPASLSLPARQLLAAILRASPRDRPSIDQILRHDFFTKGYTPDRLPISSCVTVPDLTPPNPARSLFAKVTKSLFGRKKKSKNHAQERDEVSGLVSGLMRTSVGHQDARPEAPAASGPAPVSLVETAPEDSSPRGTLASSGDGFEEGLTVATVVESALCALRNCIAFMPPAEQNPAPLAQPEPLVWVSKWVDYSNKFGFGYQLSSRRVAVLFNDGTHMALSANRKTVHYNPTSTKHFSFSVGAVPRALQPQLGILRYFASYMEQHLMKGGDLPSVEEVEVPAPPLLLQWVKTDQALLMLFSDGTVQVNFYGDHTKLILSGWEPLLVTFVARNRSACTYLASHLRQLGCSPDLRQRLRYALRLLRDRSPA

Death-associated protein kinase 2 (Homo sapiens), sequence (Q9UIK4 whole entry, looked up): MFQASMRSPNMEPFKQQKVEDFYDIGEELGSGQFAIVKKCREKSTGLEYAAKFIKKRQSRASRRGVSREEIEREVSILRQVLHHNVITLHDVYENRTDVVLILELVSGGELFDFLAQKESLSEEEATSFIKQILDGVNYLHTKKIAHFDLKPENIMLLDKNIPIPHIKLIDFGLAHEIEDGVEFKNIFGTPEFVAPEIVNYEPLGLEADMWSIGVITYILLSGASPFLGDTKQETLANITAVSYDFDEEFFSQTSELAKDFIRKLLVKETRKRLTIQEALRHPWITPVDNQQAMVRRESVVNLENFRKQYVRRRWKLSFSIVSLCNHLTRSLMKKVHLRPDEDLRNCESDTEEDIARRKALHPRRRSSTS
Serine/threonine-protein kinase 24 (Homo sapiens), sequence (Q9Y6E0 whole entry, looked up): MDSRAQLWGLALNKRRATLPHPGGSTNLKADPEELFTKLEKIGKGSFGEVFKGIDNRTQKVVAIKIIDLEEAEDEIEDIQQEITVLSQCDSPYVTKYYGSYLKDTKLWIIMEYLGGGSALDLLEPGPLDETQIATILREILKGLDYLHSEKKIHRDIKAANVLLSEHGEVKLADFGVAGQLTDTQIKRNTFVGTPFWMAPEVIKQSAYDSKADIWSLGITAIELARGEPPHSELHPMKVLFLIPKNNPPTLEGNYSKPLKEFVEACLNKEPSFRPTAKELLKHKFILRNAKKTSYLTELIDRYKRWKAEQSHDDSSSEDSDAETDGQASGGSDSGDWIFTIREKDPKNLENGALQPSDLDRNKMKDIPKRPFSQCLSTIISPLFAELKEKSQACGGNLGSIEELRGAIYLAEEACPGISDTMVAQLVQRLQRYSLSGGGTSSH
Proto-oncogene tyrosine-protein kinase receptor Ret (Homo sapiens), P07949 [M918T], sequence (P07949 whole entry M918T): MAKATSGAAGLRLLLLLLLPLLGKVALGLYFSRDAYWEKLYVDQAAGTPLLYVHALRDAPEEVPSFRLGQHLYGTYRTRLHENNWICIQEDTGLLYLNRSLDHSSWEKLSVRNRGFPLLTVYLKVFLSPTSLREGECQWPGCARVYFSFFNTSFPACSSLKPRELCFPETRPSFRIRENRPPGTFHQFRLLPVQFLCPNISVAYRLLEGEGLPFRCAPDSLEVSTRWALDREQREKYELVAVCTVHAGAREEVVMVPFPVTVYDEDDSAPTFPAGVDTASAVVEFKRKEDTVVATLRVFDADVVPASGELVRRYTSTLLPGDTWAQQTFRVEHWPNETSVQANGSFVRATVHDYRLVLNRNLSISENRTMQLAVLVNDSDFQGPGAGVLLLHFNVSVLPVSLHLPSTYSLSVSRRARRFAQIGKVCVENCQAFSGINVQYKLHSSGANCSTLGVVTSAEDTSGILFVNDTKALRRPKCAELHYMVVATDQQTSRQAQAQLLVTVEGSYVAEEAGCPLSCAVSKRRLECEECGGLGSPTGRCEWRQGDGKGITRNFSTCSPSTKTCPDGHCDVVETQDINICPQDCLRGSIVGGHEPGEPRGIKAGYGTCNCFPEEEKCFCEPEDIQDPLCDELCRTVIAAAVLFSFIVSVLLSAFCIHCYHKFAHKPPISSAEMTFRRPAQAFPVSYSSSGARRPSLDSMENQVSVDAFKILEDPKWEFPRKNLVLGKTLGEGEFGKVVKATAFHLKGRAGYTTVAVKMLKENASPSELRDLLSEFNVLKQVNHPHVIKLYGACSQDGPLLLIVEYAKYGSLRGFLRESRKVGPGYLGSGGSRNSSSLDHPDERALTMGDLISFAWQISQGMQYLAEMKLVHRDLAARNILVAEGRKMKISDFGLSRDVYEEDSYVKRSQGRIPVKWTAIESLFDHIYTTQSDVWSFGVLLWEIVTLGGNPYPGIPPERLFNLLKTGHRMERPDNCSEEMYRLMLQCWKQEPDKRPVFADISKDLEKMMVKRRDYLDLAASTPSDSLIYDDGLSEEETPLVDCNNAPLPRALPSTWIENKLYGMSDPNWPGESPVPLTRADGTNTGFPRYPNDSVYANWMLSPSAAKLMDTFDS
Phosphatidylinositol 4,5-bisphosphate 3-kinase catalytic subunit beta isoform (Homo sapiens), sequence (P42338 whole entry, looked up, canonical isoform): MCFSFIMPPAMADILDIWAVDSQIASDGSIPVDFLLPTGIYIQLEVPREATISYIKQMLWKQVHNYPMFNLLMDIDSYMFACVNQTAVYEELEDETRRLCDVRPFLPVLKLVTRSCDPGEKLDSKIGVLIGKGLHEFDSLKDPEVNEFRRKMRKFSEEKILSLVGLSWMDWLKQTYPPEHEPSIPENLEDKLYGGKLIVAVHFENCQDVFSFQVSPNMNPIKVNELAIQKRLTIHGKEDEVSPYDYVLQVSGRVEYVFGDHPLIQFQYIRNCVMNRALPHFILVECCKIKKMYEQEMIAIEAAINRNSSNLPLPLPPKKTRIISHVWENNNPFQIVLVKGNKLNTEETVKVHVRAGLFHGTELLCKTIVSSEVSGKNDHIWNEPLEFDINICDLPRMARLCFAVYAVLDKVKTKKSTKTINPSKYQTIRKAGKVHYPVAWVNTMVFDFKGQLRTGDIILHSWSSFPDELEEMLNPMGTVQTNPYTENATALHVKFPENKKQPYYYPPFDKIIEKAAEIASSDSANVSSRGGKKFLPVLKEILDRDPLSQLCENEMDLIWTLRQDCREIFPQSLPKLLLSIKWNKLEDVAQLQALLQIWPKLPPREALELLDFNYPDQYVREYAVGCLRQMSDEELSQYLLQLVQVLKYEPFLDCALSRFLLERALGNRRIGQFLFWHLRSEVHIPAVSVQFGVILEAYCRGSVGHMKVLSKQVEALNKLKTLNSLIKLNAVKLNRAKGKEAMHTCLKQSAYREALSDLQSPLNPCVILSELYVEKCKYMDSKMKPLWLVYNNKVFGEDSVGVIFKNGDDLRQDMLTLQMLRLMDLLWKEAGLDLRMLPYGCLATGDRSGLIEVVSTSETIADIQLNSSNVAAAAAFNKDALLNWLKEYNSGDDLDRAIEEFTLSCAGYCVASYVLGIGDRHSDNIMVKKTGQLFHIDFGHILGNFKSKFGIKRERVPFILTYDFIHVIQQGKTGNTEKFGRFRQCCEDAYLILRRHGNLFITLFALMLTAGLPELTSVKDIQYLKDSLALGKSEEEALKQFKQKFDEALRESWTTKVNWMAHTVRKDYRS
Receptor tyrosine-protein kinase erbB-2 (Homo sapiens), sequence (P04626 whole entry): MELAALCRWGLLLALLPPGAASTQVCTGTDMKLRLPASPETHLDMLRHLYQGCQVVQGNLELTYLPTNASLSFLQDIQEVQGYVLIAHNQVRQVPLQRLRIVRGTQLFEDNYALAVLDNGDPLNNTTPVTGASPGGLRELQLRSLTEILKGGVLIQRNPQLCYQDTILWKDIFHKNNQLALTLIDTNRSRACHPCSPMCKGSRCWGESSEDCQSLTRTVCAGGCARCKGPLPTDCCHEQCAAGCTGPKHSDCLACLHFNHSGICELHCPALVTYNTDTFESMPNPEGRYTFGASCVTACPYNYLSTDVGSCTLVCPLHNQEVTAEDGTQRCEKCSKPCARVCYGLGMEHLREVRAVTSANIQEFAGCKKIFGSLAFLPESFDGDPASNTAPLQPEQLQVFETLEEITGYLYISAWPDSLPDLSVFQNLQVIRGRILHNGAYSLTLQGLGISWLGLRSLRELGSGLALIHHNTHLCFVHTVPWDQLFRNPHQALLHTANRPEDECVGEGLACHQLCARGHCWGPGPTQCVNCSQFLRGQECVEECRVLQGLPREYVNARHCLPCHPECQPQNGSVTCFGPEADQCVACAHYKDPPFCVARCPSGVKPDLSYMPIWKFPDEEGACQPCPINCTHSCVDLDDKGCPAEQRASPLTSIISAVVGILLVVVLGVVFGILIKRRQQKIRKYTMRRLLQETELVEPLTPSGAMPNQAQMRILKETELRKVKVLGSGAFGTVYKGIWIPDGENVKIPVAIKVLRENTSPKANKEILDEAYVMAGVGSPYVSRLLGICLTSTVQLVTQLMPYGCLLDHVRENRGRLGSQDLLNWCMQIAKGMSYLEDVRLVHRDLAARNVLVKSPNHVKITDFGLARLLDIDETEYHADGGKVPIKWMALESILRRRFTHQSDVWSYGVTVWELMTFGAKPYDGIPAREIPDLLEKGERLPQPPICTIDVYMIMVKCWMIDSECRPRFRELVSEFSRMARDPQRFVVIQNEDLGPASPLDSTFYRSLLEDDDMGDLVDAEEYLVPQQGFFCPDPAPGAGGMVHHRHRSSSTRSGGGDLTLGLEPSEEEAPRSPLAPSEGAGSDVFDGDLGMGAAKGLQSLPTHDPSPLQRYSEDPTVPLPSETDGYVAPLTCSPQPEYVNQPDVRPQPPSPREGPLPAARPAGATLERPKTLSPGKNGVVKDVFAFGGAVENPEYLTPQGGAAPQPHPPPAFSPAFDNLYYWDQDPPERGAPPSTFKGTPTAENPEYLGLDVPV

SMILES | inhibition [1] | inhibition [2] | inhibition [3] | inhibition [4] | inhibition [5] | inhibition [6] | inhibition [7] | inhibition [9] | inhibition [10] | inhibition [11] | inhibition [8]
O=C(O)c1ccc(-c2cnc3c(c2)N(Cc2cc(Cl)ccc2C(F)(F)F)CCN3)cc1 |  | < 50% |  | < 50% |  |  | < 50% |  | < 50% | < 50% | < 50%
O=C(c1ccc(-c2cnc3c(c2)N(Cc2cc(Cl)ccc2C(F)(F)F)CCN3)cc1)N1CCC(N2CCCC2)CC1 |  | < 50% |  | < 50% |  | 83.2% | < 50% |  | < 50% | < 50% | < 50%
COC1CCN(C(=O)c2ccc(-c3cnc4c(c3)N(Cc3cc(Cl)ccc3C(F)(F)F)CCN4)cc2)CC1 |  | < 50% |  | < 50% |  | < 50% | < 50% |  | < 50% | < 50% | < 50%
CN1CCN(c2ccc(-c3cnc4c(c3)N(Cc3cc(F)ccc3F)CCN4)cn2)CC1 | < 50% | < 50% | < 50% | < 50% | < 50% | 80.4% | < 50% | < 50% | < 50% | < 50% | < 50%
CN1CCN(c2ccc(-c3cnc4c(c3)N(Cc3c(F)ccc(F)c3Cl)CCN4)cn2)CC1 | < 50% | < 50% | < 50% | < 50% | < 50% | 95% | 70% | < 50% | < 50% | < 50% | < 50%
O=C(c1ccc(-c2cnc3c(c2)N(Cc2cc(Cl)ccc2C(F)(F)F)CCN3)cc1)N1CCCCC1 |  | < 50% |  | < 50% |  | < 50% | < 50% |  | < 50% | < 50% | < 50%
CN1CCN(c2ccc(-c3cnc4c(c3)N(Cc3cc(Cl)ccc3Cl)CCN4)cn2)CC1 | < 50% | < 50% | < 50% | < 50% | < 50% | < 50% | < 50% | < 50% | < 50% | < 50% | < 50%

More lines, main results first:

inhibition [1] | inhibition [2] | inhibition [3] | inhibition [4] | inhibition [5] | inhibition [6] | inhibition [7] | inhibition [9] | inhibition [10] | inhibition [11] | SMILES | inhibition [8]
< 50% | < 50% | < 50% | < 50% | < 50% | < 50% | < 50% | < 50% | < 50% | < 50% | CN1CCN(c2ccc(-c3cnc4c(c3)N(Cc3cc(Cl)ccc3C(F)(F)F)CCN4)cn2)CC1 | < 50%
< 50% | < 50% | 67% | < 50% | < 50% | < 50% | < 50% | < 50% | < 50% | < 50% | FC(F)(F)c1ccc(Cl)cc1CN1CCNc2ncc(-c3ccnc(N4CCNCC4)c3)cc21 | < 50%
< 50% | < 50% | < 50% | < 50% | < 50% | < 50% | < 50% | < 50% | < 50% | < 50% | CC(=O)N1CCN(c2cc(-c3cnc4c(c3)N(Cc3cc(Cl)ccc3C(F)(F)F)CCN4)ccn2)CC1 | < 50%
